{"source": "paper PMC3240942", "about": "(Molecular cell, 2011)", "key": {"[1]": {"target": "T1, Sirt1 (Mus musculus, UniProt Q923E4)", "T1 sequence (Q923E4 1-737)": "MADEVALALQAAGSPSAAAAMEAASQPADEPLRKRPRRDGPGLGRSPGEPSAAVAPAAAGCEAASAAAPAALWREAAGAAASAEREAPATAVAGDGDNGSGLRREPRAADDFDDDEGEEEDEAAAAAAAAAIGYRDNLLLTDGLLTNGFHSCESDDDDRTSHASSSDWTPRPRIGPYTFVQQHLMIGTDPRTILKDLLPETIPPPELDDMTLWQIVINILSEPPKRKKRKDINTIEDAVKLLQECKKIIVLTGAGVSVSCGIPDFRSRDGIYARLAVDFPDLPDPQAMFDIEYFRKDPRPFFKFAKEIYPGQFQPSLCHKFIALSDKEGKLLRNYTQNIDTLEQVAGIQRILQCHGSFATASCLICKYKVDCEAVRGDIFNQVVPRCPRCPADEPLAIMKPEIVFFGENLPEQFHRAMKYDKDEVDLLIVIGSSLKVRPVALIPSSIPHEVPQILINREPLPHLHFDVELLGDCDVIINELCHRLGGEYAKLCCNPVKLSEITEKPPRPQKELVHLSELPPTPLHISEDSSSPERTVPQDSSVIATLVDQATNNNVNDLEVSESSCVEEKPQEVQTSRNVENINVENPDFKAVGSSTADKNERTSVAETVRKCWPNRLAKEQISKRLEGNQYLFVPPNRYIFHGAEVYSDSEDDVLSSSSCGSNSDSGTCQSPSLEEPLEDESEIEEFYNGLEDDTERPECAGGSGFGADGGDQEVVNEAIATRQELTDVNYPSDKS", "assay": "Inhibition of Sirt1 deacetylation of p53 in transfected H1299 cells", "assay_type": "cell-based", "conditions": "10-fold molar excess of expression vector, 20 μM etoposide 1 hr", "method_in_brief": "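H1299 cells transiently co-transfected with expression vectors for p53 and V5-tagged Sirt1, plus a 10-fold molar excess of a vector expressing the Flag-tagged test peptide (with or without a nuclear localization signal). After 48 h, cells are exposed to 20 μM etoposide for 1 hr before harvest. Acetylated p53 is detected by immunoblot with an antibody specific for acetyl-K382.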"}, "[2]": {"target": "T1, Sirt1", "conditions": "binds to deacetylase core of Sirt1; ref Kim et al., 2008; Zhao et al.; cited from earlier work"}}, "data": [{"substance": "DBC1: Deleted in Breast Cancer 1, endogenous Sirt1 inhibitor", "values": [{"measurement": "inhibition of Sirt1 activity in vivo (p53 deacetylation)", "setting": "[1]", "value": "also inhibited Sirt1 activity"}, {"measurement": "effect on Sirt1 activity", "setting": "[2]", "value": "inhibits its activity"}]}]}
